Blank lines part the entries; values can stand above or below the compound they belong to. Calls of active or inactive are those of the source. The rule behind the calls is not given here.
Tests used:
Beta-secretase 1 = Beta-secretase 1 (Homo sapiens, UniProt P56817); experiment: Inhibition of BACE1 in human H4 cells expressing APP751 Swedish mutant assessed as inhibition of amyloid beta 40 or amyloid beta 42 production incubated for 19 hrs by microplate reader analysis; format: cell-based
[1] = Metabolic stability in human liver microsomes assessed as parent compound remaining at 0.5 uM after 10 mins; format: ADME; details: read-out: Stability
[2] = Metabolic stability in mouse liver microsomes assessed as parent compound remaining at 0.5 uM after 10 mins; format: ADME; details: read-out: Stability
[3] = Metabolic stability in rat liver microsomes assessed as parent compound remaining at 0.5 uM after 10 mins; format: ADME; details: read-out: Stability
Rattus norvegicus [4] = experiment: Antialzheimer activity in rat assessed as reduction in amyloid beta level in brain at 30 mg/kg, po measured at 5 hrs post dose by ELISA; format: functional, organism-based
Cytochrome P450 2C8 = biological target: T1, Cytochrome P450 2C8 (Homo sapiens, UniProt P10632); experiment: Inhibition of CYP2C8 (unknown origin); format: ADME
T1 sequence (P10632 whole entry): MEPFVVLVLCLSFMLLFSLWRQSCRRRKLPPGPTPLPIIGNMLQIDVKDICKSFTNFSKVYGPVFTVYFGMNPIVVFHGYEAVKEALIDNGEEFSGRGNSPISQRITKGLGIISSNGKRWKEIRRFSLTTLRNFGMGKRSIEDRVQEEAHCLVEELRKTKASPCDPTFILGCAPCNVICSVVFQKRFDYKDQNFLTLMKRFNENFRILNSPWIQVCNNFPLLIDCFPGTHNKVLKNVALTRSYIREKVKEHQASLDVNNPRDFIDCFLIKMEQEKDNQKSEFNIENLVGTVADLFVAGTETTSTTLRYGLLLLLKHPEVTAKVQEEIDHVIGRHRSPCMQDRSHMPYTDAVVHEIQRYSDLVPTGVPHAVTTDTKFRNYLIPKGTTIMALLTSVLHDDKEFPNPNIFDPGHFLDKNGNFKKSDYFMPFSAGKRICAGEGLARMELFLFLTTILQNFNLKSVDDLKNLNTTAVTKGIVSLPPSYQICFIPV

Mus musculus = experiment: Antialzheimer activity in mouse assessed as reduction in amyloid beta 42 level in brain at 10 mg/kg, po by ELISA relative to control; format: functional
[5] = Ratio of drug level in rat brain to plasma at 10 mg/kg, po after 5 hrs; format: ADME, organism-based; details: read-out: BPR
In short: (§1)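 Female rats given a single oral dose in PEG-400/EtOH/Tween 80 (84:15:1). Plasma and brain were collected 5 h postdose, 5 rats per dose, to measure drug exposure and brain Aβ levels. Values are means (n = 5) with SD.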

Cytochrome P450 3A4 [6] = biological target: T2, Cytochrome P450 3A4 (Homo sapiens, UniProt P08684); experiment: Inhibition of CYP3A4 (unknown origin) expressed in baculovirus infected insect cells using benzyloxyresorufin as susbtrate incubated for 45 mins by plate reader analysis in presence of NADP+; format: ADME
T2 sequence (P08684 whole entry): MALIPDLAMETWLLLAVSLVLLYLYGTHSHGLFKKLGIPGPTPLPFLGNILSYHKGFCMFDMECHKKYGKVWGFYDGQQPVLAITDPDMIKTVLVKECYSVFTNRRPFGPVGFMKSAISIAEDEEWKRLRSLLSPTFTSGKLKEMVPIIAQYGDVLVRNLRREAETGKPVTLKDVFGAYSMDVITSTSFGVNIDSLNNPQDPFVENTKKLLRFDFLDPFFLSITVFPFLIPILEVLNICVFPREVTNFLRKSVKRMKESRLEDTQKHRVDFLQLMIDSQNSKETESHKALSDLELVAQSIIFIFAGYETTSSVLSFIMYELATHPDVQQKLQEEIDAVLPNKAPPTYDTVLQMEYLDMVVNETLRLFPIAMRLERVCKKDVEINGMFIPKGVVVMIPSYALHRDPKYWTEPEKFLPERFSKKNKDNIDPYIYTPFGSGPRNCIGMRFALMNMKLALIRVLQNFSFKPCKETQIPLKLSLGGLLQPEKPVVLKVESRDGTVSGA

Plasma [7] = experiment: Free plasma concentration in rat at 1 to 10 mg/kg, po measured at 5 hrs post dose; format: ADME, organism-based; details: in vivo
[8] = Ratio of drug level in rat brain to plasma at 1 mg/kg, po after 5 hrs; format: ADME, organism-based; details: read-out: BPR; in short: as §1
Cytochrome P450 2C9 = Cytochrome P450 2C9 (Homo sapiens, UniProt P11712); experiment: Inhibition of CYP2C9 (unknown origin) expressed in baculovirus infected insect cells using MFC as susbtrate incubated for 45 mins by plate reader analysis in presence of NADP+; format: ADME
Sequence of Cytochrome P450 2C9 (P11712 whole entry): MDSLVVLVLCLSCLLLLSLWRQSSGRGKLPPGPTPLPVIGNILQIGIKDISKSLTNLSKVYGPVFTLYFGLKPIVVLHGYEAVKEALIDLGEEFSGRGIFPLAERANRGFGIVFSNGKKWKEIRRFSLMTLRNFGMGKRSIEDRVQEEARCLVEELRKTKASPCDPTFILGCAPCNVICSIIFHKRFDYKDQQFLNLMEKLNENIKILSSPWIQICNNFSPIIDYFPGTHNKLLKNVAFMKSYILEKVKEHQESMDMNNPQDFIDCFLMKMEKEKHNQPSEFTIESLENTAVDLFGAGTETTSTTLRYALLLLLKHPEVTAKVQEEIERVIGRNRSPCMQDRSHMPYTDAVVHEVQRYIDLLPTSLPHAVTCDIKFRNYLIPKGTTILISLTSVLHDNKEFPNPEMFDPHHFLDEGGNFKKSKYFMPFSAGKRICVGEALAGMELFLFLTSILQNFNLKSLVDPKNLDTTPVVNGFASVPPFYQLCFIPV

[9] = Plasma concentration in rat at 1 mg/kg, po after 5 hrs; format: ADME, organism-based; in short: as §1
Cytochrome P450 2C19 = Cytochrome P450 2C19 (Homo sapiens, UniProt P33261); experiment: Inhibition of CYP2C19 (unknown origin) expressed in baculovirus infected insect cells using CEC as susbtrate incubated for 45 mins by plate reader analysis in presence of NADP+; format: ADME
Sequence of Cytochrome P450 2C19 (P33261 whole entry): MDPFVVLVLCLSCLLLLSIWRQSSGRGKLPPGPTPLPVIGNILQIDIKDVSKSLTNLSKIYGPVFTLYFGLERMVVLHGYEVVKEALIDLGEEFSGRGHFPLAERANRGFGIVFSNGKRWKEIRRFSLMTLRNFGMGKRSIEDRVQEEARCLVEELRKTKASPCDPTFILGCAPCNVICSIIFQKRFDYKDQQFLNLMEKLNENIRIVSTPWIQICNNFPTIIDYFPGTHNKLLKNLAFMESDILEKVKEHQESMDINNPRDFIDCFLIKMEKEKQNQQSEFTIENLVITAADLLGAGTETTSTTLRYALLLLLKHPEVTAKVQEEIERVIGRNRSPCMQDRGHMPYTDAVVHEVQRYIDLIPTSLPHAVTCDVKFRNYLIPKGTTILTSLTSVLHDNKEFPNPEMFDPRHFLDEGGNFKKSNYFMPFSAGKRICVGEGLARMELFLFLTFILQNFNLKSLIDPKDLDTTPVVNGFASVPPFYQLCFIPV

Plasma [10] = experiment: Drug metabolism in mouse plasma assessed as (4S,6S)-4-(5-amino-2,3-difluorophenyl)-6-(3,5-dimethylisoxazol-4-yl)-4-methyl-5,6-dihydro-4H-1,3-thiazin-2-amine formation at 10 mg/kg, po after 3 hrs; format: ADME, organism-based; details: in vivo
[11] = Plasma concentration in rat at 10 mg/kg, po after 5 hrs; format: ADME, organism-based; in short: as §1
Cytochrome P450 1A2 = biological target: T3, Cytochrome P450 1A2 (Homo sapiens, UniProt P05177); experiment: Inhibition of CYP1A2 (unknown origin) expressed in baculovirus infected insect cells using CEC as susbtrate incubated for 45 mins by plate reader analysis in presence of NADP+; format: ADME
T3 sequence (P05177 whole entry): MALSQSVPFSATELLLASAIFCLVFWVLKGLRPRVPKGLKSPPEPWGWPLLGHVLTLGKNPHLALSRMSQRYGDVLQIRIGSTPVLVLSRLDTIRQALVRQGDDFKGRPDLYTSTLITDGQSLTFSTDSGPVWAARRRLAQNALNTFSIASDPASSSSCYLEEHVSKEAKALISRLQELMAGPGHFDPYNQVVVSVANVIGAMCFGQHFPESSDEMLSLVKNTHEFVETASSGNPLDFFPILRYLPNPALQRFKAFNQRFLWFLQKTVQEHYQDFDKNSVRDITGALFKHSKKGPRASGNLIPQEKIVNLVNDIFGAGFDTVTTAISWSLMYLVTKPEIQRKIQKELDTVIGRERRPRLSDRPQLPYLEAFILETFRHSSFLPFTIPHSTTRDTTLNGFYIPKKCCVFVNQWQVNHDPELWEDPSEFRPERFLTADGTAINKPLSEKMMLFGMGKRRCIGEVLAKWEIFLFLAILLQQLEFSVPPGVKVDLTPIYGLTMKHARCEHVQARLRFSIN

Rattus norvegicus [12] = experiment: Antialzheimer activity in rat assessed as total plasma concentration required for reduction in amyloid beta (1 to 42) level in brain at 1 to 10 mg/kg, po measured at 5 hrs post dose; format: functional, organism-based
[13] = Drug level in rat brain at 3 mg/kg, po after 5 hrs; format: ADME, organism-based; details: read-out: Drug uptake; in short: as §1
[14] = Drug level in rat brain at 1 mg/kg, po after 5 hrs; format: ADME, organism-based; details: read-out: Drug uptake; in short: as §1
Rattus norvegicus [15] = experiment: Antialzheimer activity in po dosed rat assessed as reduction in total amyloid beta level in brain measured at 5 hrs post dose by ELISA; format: functional, organism-based; in short: as §1
Cytochrome P450 3A4 [16] = biological target: T2, Cytochrome P450 3A4; experiment: Inhibition of CYP3A4 (unknown origin) expressed in baculovirus infected insect cells using BFC as susbtrate incubated for 45 mins by plate reader analysis in presence of NADP+; format: ADME
Rattus norvegicus [17] = experiment: Antialzheimer activity in po dosed rat assessed as reduction in amyloid beta (1 to 40) level in brain measured at 5 hrs post dose by ELISA; format: functional, organism-based; in short: as §1
[18] = Ratio of drug level in rat brain to plasma at 3 mg/kg, po after 5 hrs; format: ADME, organism-based; details: read-out: BPR; in short: as §1
Rattus norvegicus [19] = experiment: Antialzheimer activity in po dosed rat assessed as reduction in amyloid beta (1 to 42) level in brain measured at 5 hrs post dose by ELISA; format: functional, organism-based; in short: as §1
[20] = Drug level in rat brain at 10 mg/kg, po after 5 hrs; format: ADME, organism-based; details: read-out: Drug uptake; in short: as §1
Rattus norvegicus [21] = experiment: Antialzheimer activity in rat assessed as free drug concentration in plasma required for reduction in amyloid beta (1 to 42) level in brain at 1 to 10 mg/kg, po measured at 5 hrs post dose; format: functional, organism-based
Cytochrome P450 2D6 = Cytochrome P450 2D6 (Homo sapiens, UniProt P10635); experiment: Inhibition of CYP2D6 (unknown origin) expressed in baculovirus infected insect cells using AMMC as susbtrate incubated for 45 mins by plate reader analysis in presence of NADP+; format: ADME
Sequence of Cytochrome P450 2D6 (P10635 whole entry): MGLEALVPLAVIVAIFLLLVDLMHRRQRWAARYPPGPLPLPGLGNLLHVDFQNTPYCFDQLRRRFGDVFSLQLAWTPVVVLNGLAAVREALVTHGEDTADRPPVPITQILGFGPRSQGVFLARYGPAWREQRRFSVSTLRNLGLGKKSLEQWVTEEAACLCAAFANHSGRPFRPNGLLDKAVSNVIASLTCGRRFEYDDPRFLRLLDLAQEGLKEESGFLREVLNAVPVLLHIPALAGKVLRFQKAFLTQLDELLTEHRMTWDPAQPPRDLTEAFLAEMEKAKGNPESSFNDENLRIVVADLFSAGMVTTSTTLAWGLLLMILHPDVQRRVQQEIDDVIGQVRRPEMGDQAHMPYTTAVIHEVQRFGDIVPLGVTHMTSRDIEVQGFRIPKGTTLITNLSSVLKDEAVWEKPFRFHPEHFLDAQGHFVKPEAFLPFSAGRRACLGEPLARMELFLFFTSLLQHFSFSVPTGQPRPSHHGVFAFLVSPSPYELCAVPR

[22] = Plasma concentration in rat at 3 mg/kg, po after 5 hrs; format: ADME, organism-based; in short: as §1
[23] = Plasma protein binding in rat at 1 to 10 mg/kg, po measured at 5 hrs post dose; format: ADME, organism-based; details: read-out: PPB (converted)
Salmonella typhimurium = experiment: Mutagenicity in Salmonella typhimurium by Ames test; format: toxicity, organism-based; details: salmonella enterica subsp. enterica serovar typhimurium

Sequence of Beta-secretase 1 (P56817 whole entry): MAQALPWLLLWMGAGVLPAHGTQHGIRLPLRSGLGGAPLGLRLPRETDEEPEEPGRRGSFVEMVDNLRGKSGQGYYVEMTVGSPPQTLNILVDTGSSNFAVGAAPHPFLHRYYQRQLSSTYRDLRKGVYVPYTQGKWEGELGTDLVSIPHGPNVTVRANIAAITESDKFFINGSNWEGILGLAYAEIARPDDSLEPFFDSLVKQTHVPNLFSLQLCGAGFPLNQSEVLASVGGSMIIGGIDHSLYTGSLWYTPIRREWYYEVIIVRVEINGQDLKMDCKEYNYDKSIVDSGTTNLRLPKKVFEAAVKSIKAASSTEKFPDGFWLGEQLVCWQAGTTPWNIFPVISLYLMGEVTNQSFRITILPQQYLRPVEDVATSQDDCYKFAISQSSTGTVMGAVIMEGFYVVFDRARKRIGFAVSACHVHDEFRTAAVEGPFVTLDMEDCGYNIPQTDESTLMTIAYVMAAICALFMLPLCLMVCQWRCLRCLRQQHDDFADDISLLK

IC50 (Beta-secretase 1): 70 nM
Compound: Cc1noc(C)c1[C@@H]1C[C@@H](c2cc(-c3cncnc3)c(F)cc2F)N=C(N)S1

IC50 (Beta-secretase 1): 180 nM
Compound: Cc1oncc1[C@]1(C)C[C@@H](c2cc(-c3cncnc3)c(F)cc2F)N=C(N)S1 (racemic)

IC50 (Beta-secretase 1): 160 nM
remaining at 10 min, 0.5 µM [1]: 38%
remaining at 10 min, 0.5 µM [2]: 38%
remaining at 10 min, 0.5 µM [3]: 43%
Compound: Cc1noc(C)c1[C@@H]1C[C@@](C)(c2cccc(NC(=O)c3ccc(Cl)cn3)c2F)N=C(N)S1

IC50 (Beta-secretase 1): 1100 nM
Compound: COc1ccc([C@@H]2C[C@@H](c3cccc(-c4cncnc4)c3)N=C(N)S2)cc1OC

IC50 (Beta-secretase 1): 31 nM
remaining at 10 min, 0.5 µM [1]: 78%
remaining at 10 min, 0.5 µM [2]: 75%
remaining at 10 min, 0.5 µM [3]: 76%
Compound: Cc1noc(C)c1[C@@H]1C[C@@](C)(c2cc(NC(=O)c3ccc(Cl)cn3)c(F)cc2F)N=C(N)S1

IC50 (Beta-secretase 1): 5 nM
Compound: Cc1noc(C)c1[C@@H]1C[C@@H](c2cc(NC(=O)c3ccc(Cl)cn3)ccc2F)N=C(N)S1

IC50 (Beta-secretase 1): 3700 nM
Compound: Cc1noc(C)c1[C@]1(C)C[C@@H](c2cc(-c3cncnc3)c(F)cc2F)N=C(N)S1 (relative stereo)

IC50 (Beta-secretase 1): 2.3 nM
remaining at 10 min, 0.5 µM [1]: 39%
remaining at 10 min, 0.5 µM [2]: 13%
remaining at 10 min, 0.5 µM [3]: 26%
Compound: Cc1noc(C)c1[C@@H]1C[C@@](C)(c2cc(F)cc(NC(=O)c3ccc(Cl)cn3)c2)N=C(N)S1

IC50 (Beta-secretase 1): 0.7 nM
remaining at 10 min, 0.5 µM [1]: 87%
remaining at 10 min, 0.5 µM [2]: 58%
remaining at 10 min, 0.5 µM [3]: 63%
Compound: Cc1noc(C)c1[C@@H]1C[C@@](C)(c2cc(NC(=O)c3ccc(Cl)cn3)cc(F)c2F)N=C(N)S1

IC50 (Beta-secretase 1): 290 nM
Compound: COc1ccc([C@@H]2C[C@@H](c3cc(-c4cncnc4)c(F)cc3F)N=C(N)S2)cc1OC

remaining at 10 min, 0.5 µM [1]: 23%
remaining at 10 min, 0.5 µM [2]: 48%
remaining at 10 min, 0.5 µM [3]: 49%
Compound: Cc1noc(C)c1[C@@H]1C[C@@](C)(c2cc(-c3cncnc3)c(F)cc2F)N=C(N)S1
inhibition (Rattus norvegicus [4]): Active

IC50 (Cytochrome P450 2C8): 5000 nM
IC50 (Beta-secretase 1): 0.9 nM
Kp at 5 h [5]: 0.3
IC50 (Cytochrome P450 3A4 [6]): > 20000 nM
Cp(f) (Plasma [7]): 13 nM
Kp at 5 h [8]: 0.44
IC50 (Cytochrome P450 2C9): > 20000 nM
concentration at 5 h [9]: 150 nM
IC50 (Cytochrome P450 2C19): > 20000 nM
Drug metabolism (Plasma [10]): metabolite_detected
remaining at 10 min, 0.5 µM [1]: 81%
concentration at 5 h [11]: 1500 nM
IC50 (Cytochrome P450 1A2): > 20000 nM
EC50 (Rattus norvegicus [12]): 260 nM
concentration at 5 h [13]: 160 nM
concentration at 5 h [14]: 67 nM
IC50 (Cytochrome P450 3A4 [16]): > 20000 nM
remaining at 10 min, 0.5 µM [2]: 74%
remaining at 10 min, 0.5 µM [3]: 69%
Kp at 5 h [18]: 0.46
concentration at 5 h [20]: 420 nM
EC50 (Rattus norvegicus [21]): 13 nM
IC50 (Cytochrome P450 2D6): > 20000 nM
concentration at 5 h [22]: 360 nM
Compound: COc1cnc(C(=O)Nc2cc(F)c(F)c([C@]3(C)C[C@@H](c4c(C)noc4C)SC(N)=N3)c2)cn1
inhibition in vivo at 10 mg/kg (Mus musculus): 85%
inhibition (Rattus norvegicus [15]): Dose-dependent effect
inhibition (Rattus norvegicus [17]): Dose-dependent effect
inhibition (Rattus norvegicus [19]): Dose-dependent effect

fraction unbound at 5 h [23]: 0.05
Compound: Cc1noc(C)c1[C@@H]1C[C@@](C)(c2cc(N)cc(F)c2F)N=C(N)S1
Activity (Salmonella typhimurium): Non-toxic

— ChEMBL document CHEMBL3804782, “Targeting the BACE1 Active Site Flap Leads to a Potent Inhibitor That Elicits Robust Brain Aβ Reduction in Rodents” (ACS Med Chem Lett, 2016)
